In brackets after ≈: the same amount, converted by molar mass.
Tests used:
Assay type in all cases: functional
[1] = test system: Staphylococcus aureus; test: Antibacterial activity against Staphylococcus aureus after 16 to 18 hrs by serial dilution method; settings: for MIC: Staphylococcus aureus
Summary of the method: (§1)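 The test compound was dissolved in DMF and serially diluted. A standard drop of the prepared microbial culture was added to each dilution, and tubes were incubated at 37 °C for 16–18 h. MIC was taken as the highest dilution that stayed clear with no visible turbidity.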

[2] = test system: Escherichia coli; test: Antibacterial activity against Escherichia coli after 16 to 18 hrs by serial dilution method; settings: for MIC: Escherichia coli; summary of the method: as §1
[3] = test system: Pseudomonas aeruginosa; test: Antibacterial activity against Pseudomonas aeruginosa after 16 to 18 hrs by serial dilution method; settings: for MIC: Pseudomonas aeruginosa; summary of the method: as §1
[4] = test system: Klebsiella pneumoniae; test: Antibacterial activity against Klebsiella pneumoniae after 16 to 18 hrs by serial dilution method; settings: for MIC: Klebsiella pneumoniae
[5] = test system: Talaromyces marneffei; test: Antifungal activity against Penicillium marneffei after 16 to 18 hrs by serial dilution method; settings: for MIC: Talaromyces marneffei; summary of the method: as §1
[6] = test system: Trichophyton mentagrophytes; test: Antifungal activity against Trichophyton mentagrophytes after 16 to 18 hrs by serial dilution method; settings: for MIC: Trichophyton mentagrophytes
[7] = test system: Aspergillus flavus; test: Antifungal activity against Aspergillus flavus after 16 to 18 hrs by serial dilution method; settings: for MIC: Aspergillus flavus; summary of the method: as §1
[8] = test system: Aspergillus fumigatus; test: Antifungal activity against Aspergillus fumigatus after 16 to 18 hrs by serial dilution method; settings: for MIC: Aspergillus fumigatus

| MIC [1] | MIC [2] | MIC [3] | MIC [4] | MIC [5] | MIC [6] | MIC [7] | MIC [8] | Structure (SMILES) | inhibition zone (IZ) [1] | inhibition zone (IZ) [2] | inhibition zone (IZ) [3] | inhibition zone (IZ) [4] | inhibition zone (IZ) [5] | inhibition zone (IZ) [6] | inhibition zone (IZ) [7] | inhibition zone (IZ) [8] |
| --- | --- | --- | --- | --- | --- | --- | --- | --- | --- | --- | --- | --- | --- | --- | --- | --- |
| 25 µg/mL (≈ 64.4 µM) | 25 µg/mL (≈ 64.4 µM) | 25 µg/mL (≈ 64.4 µM) | 25 µg/mL (≈ 64.4 µM) | 25 µg/mL (≈ 64.4 µM) | 25 µg/mL (≈ 64.4 µM) | 25 µg/mL (≈ 64.4 µM) | 25 µg/mL (≈ 64.4 µM) | Cc1ccccc1OCc1ccccc1-c1nnc(SCc2ccccc2)o1 | <10 mm | <10 mm | <10 mm | <10 mm | <10 mm | <10 mm | <10 mm | <10 mm |
| 25 µg/mL (≈ 60.4 µM) | 25 µg/mL (≈ 60.4 µM) | 25 µg/mL (≈ 60.4 µM) | 25 µg/mL (≈ 60.4 µM) | 25 µg/mL (≈ 60.4 µM) | 25 µg/mL (≈ 60.4 µM) | 25 µg/mL (≈ 60.4 µM) | 25 µg/mL (≈ 60.4 µM) | Clc1ccc(OCc2ccccc2-c2nnc(-c3cccc4ncccc34)o2)cc1 | <10 mm | <10 mm | <10 mm | <10 mm | <10 mm | <10 mm | <10 mm | <10 mm |
| 25 µg/mL (≈ 59.3 µM) | 25 µg/mL (≈ 59.3 µM) | 25 µg/mL (≈ 59.3 µM) | 25 µg/mL (≈ 59.3 µM) | 25 µg/mL (≈ 59.3 µM) | 25 µg/mL (≈ 59.3 µM) | 25 µg/mL (≈ 59.3 µM) | 25 µg/mL (≈ 59.3 µM) | Cc1ccc(OCc2ccccc2-c2nnc(-c3cccc(Br)c3)o2)cc1 | <10 mm | <10 mm | <10 mm | <10 mm | <10 mm | <10 mm | <10 mm | <10 mm |
| 6.25 µg/mL (≈ 17.3 µM) | 6.25 µg/mL (≈ 17.3 µM) | 6.25 µg/mL (≈ 17.3 µM) | 6.25 µg/mL (≈ 17.3 µM) | 6.25 µg/mL (≈ 17.3 µM) | 6.25 µg/mL (≈ 17.3 µM) | 6.25 µg/mL (≈ 17.3 µM) | 6.25 µg/mL (≈ 17.3 µM) | Cc1ccc(OCc2ccccc2-c2nnc(-c3ccccc3F)o2)cc1 | 16 mm | 16 mm | 16 mm | 16 mm | 16 mm | 16 mm | 16 mm | 16 mm |
| 12.5 µg/mL (≈ 31.1 µM) | 12.5 µg/mL (≈ 31.1 µM) | 12.5 µg/mL (≈ 31.1 µM) | 12.5 µg/mL (≈ 31.1 µM) | 12.5 µg/mL (≈ 31.1 µM) | 12.5 µg/mL (≈ 31.1 µM) | 12.5 µg/mL (≈ 31.1 µM) | 6.25 µg/mL (≈ 15.5 µM) | Cc1cccc(CSc2nnc(-c3ccccc3COc3ccccc3C)o2)c1 | 11 mm | 11 mm | 11 mm | 11 mm | 11 mm | 11 mm | 11 mm | 16 mm |
| 25 µg/mL (≈ 55.3 µM) | 25 µg/mL (≈ 55.3 µM) | 25 µg/mL (≈ 55.3 µM) | 25 µg/mL (≈ 55.3 µM) | 25 µg/mL (≈ 55.3 µM) | 25 µg/mL (≈ 55.3 µM) | 25 µg/mL (≈ 55.3 µM) | 25 µg/mL (≈ 55.3 µM) | Cc1cccc(OCc2ccccc2-c2nn(CNc3cc(C)ccc3Cl)c(=S)o2)c1 | <10 mm | <10 mm | <10 mm | <10 mm | <10 mm | <10 mm | <10 mm | <10 mm |
| 25 µg/mL (≈ 52.9 µM) | 25 µg/mL (≈ 52.9 µM) | 25 µg/mL (≈ 52.9 µM) | 25 µg/mL (≈ 52.9 µM) | 25 µg/mL (≈ 52.9 µM) | 25 µg/mL (≈ 52.9 µM) | 25 µg/mL (≈ 52.9 µM) | 25 µg/mL (≈ 52.9 µM) | Cc1ccc(Cl)c(NCn2nc(-c3ccccc3COc3ccc(Cl)cc3)oc2=S)c1 | <10 mm | <10 mm | <10 mm | <10 mm | <10 mm | <10 mm | <10 mm | <10 mm |
| 6.25 µg/mL (≈ 13.8 µM) | 6.25 µg/mL (≈ 13.8 µM) | 6.25 µg/mL (≈ 13.8 µM) | 6.25 µg/mL (≈ 13.8 µM) | 6.25 µg/mL (≈ 13.8 µM) | 6.25 µg/mL (≈ 13.8 µM) | 6.25 µg/mL (≈ 13.8 µM) | 6.25 µg/mL (≈ 13.8 µM) | COc1cc(-c2nnc(-c3ccccc3COc3ccc(Cl)cc3)o2)cc(OC)c1OC | 16 mm | 16 mm | 16 mm | 16 mm | 16 mm | 16 mm | 16 mm | 16 mm |
| 12.5 µg/mL (≈ 31.1 µM) | 12.5 µg/mL (≈ 31.1 µM) | 12.5 µg/mL (≈ 31.1 µM) | 12.5 µg/mL (≈ 31.1 µM) | 12.5 µg/mL (≈ 31.1 µM) | 12.5 µg/mL (≈ 31.1 µM) | 12.5 µg/mL (≈ 31.1 µM) | 6.25 µg/mL (≈ 15.5 µM) | Cc1cccc(CSc2nnc(-c3ccccc3COc3cccc(C)c3)o2)c1 | 11 mm | 11 mm | 11 mm | 11 mm | 11 mm | 11 mm | 11 mm | 16 mm |
| 12.5 µg/mL (≈ 33.7 µM) | 12.5 µg/mL (≈ 33.7 µM) | 12.5 µg/mL (≈ 33.7 µM) | 12.5 µg/mL (≈ 33.7 µM) | 12.5 µg/mL (≈ 33.7 µM) | 12.5 µg/mL (≈ 33.7 µM) | 12.5 µg/mL (≈ 33.7 µM) | 6.25 µg/mL (≈ 16.9 µM) | Cc1cccc(OCc2ccccc2-c2nnc(-c3cc(C)cc(C)c3)o2)c1 | 11 mm | 11 mm | 11 mm | 11 mm | 11 mm | 11 mm | 11 mm | 16 mm |
| 25 µg/mL (≈ 59.3 µM) | 25 µg/mL (≈ 59.3 µM) | 25 µg/mL (≈ 59.3 µM) | 25 µg/mL (≈ 59.3 µM) | 25 µg/mL (≈ 59.3 µM) | 25 µg/mL (≈ 59.3 µM) | 25 µg/mL (≈ 59.3 µM) | 25 µg/mL (≈ 59.3 µM) | Cc1cccc(OCc2ccccc2-c2nnc(-c3cccc(Br)c3)o2)c1 | <10 mm | <10 mm | <10 mm | <10 mm | <10 mm | <10 mm | <10 mm | <10 mm |
| 25 µg/mL (≈ 73 µM) | 25 µg/mL (≈ 73 µM) | 25 µg/mL (≈ 73 µM) | 25 µg/mL (≈ 73 µM) | 25 µg/mL (≈ 73 µM) | 25 µg/mL (≈ 73 µM) | 25 µg/mL (≈ 73 µM) | 25 µg/mL (≈ 73 µM) | Cc1ccccc1OCc1ccccc1-c1nnc(-c2ccccc2)o1 | <10 mm | <10 mm | <10 mm | <10 mm | <10 mm | <10 mm | <10 mm | <10 mm |
| 12.5 µg/mL (≈ 29.6 µM) | 12.5 µg/mL (≈ 29.6 µM) | 12.5 µg/mL (≈ 29.6 µM) | 12.5 µg/mL (≈ 29.6 µM) | 12.5 µg/mL (≈ 29.6 µM) | 12.5 µg/mL (≈ 29.6 µM) | 12.5 µg/mL (≈ 29.6 µM) | 12.5 µg/mL (≈ 29.6 µM) | Cc1ccccc1OCc1ccccc1-c1nnc(SCc2ccc(Cl)cc2)o1 | 11 mm | 11 mm | 11 mm | 11 mm | 11 mm | 11 mm | 11 mm | 11 mm |
| 12.5 µg/mL (≈ 31.4 µM) | 12.5 µg/mL (≈ 31.4 µM) | 12.5 µg/mL (≈ 31.4 µM) | 12.5 µg/mL (≈ 31.4 µM) | 12.5 µg/mL (≈ 31.4 µM) | 12.5 µg/mL (≈ 31.4 µM) | 12.5 µg/mL (≈ 31.4 µM) | 12.5 µg/mL (≈ 31.4 µM) | Cc1cccc(OCc2ccccc2-c2nn(CN3CCOCC3)c(=S)o2)c1 | 11 mm | 11 mm | 11 mm | 11 mm | 11 mm | 11 mm | 11 mm | 11 mm |
| 25 µg/mL (≈ 62.9 µM) | 25 µg/mL (≈ 62.9 µM) | 25 µg/mL (≈ 62.9 µM) | 25 µg/mL (≈ 62.9 µM) | 25 µg/mL (≈ 62.9 µM) | 25 µg/mL (≈ 62.9 µM) | 25 µg/mL (≈ 62.9 µM) | 25 µg/mL (≈ 62.9 µM) | Clc1ccc(OCc2ccccc2-c2nnc(-c3ccc(Cl)cc3)o2)cc1 | <10 mm | <10 mm | <10 mm | <10 mm | <10 mm | <10 mm | <10 mm | <10 mm |
| 25 µg/mL (≈ 72.1 µM) | 25 µg/mL (≈ 72.1 µM) | 25 µg/mL (≈ 72.1 µM) | 25 µg/mL (≈ 72.1 µM) | 25 µg/mL (≈ 72.1 µM) | 25 µg/mL (≈ 72.1 µM) | 25 µg/mL (≈ 72.1 µM) | 25 µg/mL (≈ 72.1 µM) | CCSc1nnc(-c2ccccc2COc2ccc(Cl)cc2)o1 | <10 mm | <10 mm | <10 mm | <10 mm | <10 mm | <10 mm | <10 mm | <10 mm |
| 25 µg/mL (≈ 63.5 µM) | 25 µg/mL (≈ 63.5 µM) | 25 µg/mL (≈ 63.5 µM) | 25 µg/mL (≈ 63.5 µM) | 25 µg/mL (≈ 63.5 µM) | 25 µg/mL (≈ 63.5 µM) | 25 µg/mL (≈ 63.5 µM) | 25 µg/mL (≈ 63.5 µM) | Cc1ccccc1OCc1ccccc1-c1nnc(-c2cccc3ncccc23)o1 | <10 mm | <10 mm | <10 mm | <10 mm | <10 mm | <10 mm | <10 mm | <10 mm |
